Our source for the Activity, Ki and Km values is ChEMBL document CHEMBL2073777, “Characterization of ochratoxin A transport by human organic anion transporters” (Life Sci, 2001).

Assay type in all cases: functional, cell-based
In series [1] the target is T1, Organic anion transporter 3 (Homo sapiens, UniProt Q8TCC7).
T1 sequence (Q8TCC7 whole entry): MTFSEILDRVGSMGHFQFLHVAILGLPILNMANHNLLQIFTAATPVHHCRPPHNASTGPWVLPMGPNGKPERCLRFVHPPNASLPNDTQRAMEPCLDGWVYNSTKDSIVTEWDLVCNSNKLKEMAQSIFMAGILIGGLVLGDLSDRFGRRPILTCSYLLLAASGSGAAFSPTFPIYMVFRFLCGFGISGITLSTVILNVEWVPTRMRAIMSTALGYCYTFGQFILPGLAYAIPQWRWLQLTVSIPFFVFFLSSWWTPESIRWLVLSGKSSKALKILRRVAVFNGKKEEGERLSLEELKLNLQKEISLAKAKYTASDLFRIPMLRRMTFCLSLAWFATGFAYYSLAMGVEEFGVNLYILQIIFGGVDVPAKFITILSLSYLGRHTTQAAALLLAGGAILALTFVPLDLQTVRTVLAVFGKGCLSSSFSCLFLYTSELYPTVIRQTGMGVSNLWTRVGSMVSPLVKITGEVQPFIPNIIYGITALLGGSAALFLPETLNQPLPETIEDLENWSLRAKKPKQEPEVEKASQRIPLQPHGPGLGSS
Put plainly: TP_TRANSPORTER: inhibition of Ochratoxin A uptake (OTA: 1 uM, Aspartame: 200 uM) in OAT3-expressing S2 cells. The settings on record: s2, 200 µM. Summed up: (§1)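 Mouse proximal tubule second-segment (S2) cells stably expressing human OAT1 or OAT3. Uptake of [³H]-labelled ochratoxin A was measured with and without added OAT substrates as inhibitors.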

Series [2] addresses T2, Solute carrier family 22 member 6 (Homo sapiens, UniProt Q4U2R8).
T2 sequence (Q4U2R8 whole entry): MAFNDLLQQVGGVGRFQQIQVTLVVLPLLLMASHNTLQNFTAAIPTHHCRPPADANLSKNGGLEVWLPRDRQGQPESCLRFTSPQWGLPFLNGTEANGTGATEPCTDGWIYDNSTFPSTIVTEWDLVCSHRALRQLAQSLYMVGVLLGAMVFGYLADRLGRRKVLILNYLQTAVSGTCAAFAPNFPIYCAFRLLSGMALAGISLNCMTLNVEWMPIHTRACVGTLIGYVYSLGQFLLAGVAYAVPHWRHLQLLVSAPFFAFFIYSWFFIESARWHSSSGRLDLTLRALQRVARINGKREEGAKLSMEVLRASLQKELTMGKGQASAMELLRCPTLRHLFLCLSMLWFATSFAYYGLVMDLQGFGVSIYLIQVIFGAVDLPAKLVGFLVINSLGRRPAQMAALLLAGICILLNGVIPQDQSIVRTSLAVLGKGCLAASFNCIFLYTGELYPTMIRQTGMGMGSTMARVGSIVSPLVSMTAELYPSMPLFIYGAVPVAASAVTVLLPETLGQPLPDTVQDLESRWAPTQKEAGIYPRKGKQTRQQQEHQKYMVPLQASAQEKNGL
Put plainly: TP_TRANSPORTER: inhibition of Ochratoxin A uptake (OTA: 1 uM, Aspartame: 200 uM) in OAT1-expressing S2 cells. The settings on record: s2, 200 µM. Summed up:
as §1

The target of series [3] is T1, Organic anion transporter 3. The series is described as follows: TP_TRANSPORTER: inhibition of Ochratoxin A uptake in OAT3-expressing S2 cells.
Series [4] shares this target. The series is described as follows: TP_TRANSPORTER: inhibition of Ochratoxin A uptake (OTA: 1 uM, PCG: 200 uM) in OAT3-expressing S2 cells. The settings on record: mouse, s2, 200 µM. Summed up:
as §1

The target of series [5] is T3, OAT3 (Organic anion transporter 3) (Homo sapiens, UniProt Q8TCC7).
T3 sequence (Q8TCC7 whole entry): T1 sequence (Q8TCC7 whole entry)
The series is described as follows: TP_TRANSPORTER: uptake in OAT3-expressing S2 cells. The settings on record: mouse, S2 cells that express OAT3. The essentials: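 S2 proximal tubule cells from mice stably expressing human OAT3. [³H]-ochratoxin A uptake was followed over time and concentration, and the apparent Km was taken from the saturable uptake.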

Series [6] deals with T1, Organic anion transporter 3. Put plainly: TP_TRANSPORTER: inhibition of Ochratoxin A uptake (OTA: 1 uM, Indomethacin: 200 uM) in OAT3-expressing S2 cells. To be noted: mouse, s2, 200 µM. The essentials:
as §1

The target of series [7] is T2, Solute carrier family 22 member 6. Put plainly: TP_TRANSPORTER: inhibition of Ochratoxin A uptake (OTA: 1 uM, Indomethacin: 200 uM) in OAT1-expressing S2 cells. The settings on record: mouse, s2, 200 µM. Summed up:
as §1

In the case of `COC(=O)[C@H](Cc1ccccc1)NC(=O)[C@@H](N)CC(=O)O`, the Activity entry in series [1] and in series [2] was “is not an inhibitor [-]” in each case.
One may read the Ki as the dissociation constant of the complex between target and ligand, obtained from inhibition or displacement. As for `CN1C(C(=O)Nc2ccccn2)=C(O)c2ccccc2S1(=O)=O` [PIROXICAM], the Ki in series [3] came out at 4.88 µM.
Consider `CCCCCCCC(=O)O` [OCTANOIC ACID], for which the affinity in series [3] corresponds to a Ki of 8.6 µM.
Regarding `CC1(C)S[C@@H]2[C@H](NC(=O)Cc3ccccc3)C(=O)N2[C@H]1C(=O)O` [PENICILLIN G], in series [4], the Activity result was “inhibitor [(at a rough estimate) 35 % of control]”.
Broadly, the Km is the substrate concentration at which the rate is half of its maximum. For `C[C@@H]1Cc2c(Cl)cc(C(=O)N[C@@H](Cc3ccccc3)C(=O)O)c(O)c2C(=O)O1` [3R14S-OCHRATOXIN A], the Km in series [5] is 0.75 µM.
In series [3], `CC1=C2C(=CO[C@H](C)[C@H]2C)C(O)=C(C(=O)O)C1=O` [CITRININ] had a Ki of 15.4 µM.
`COc1ccc2c(c1)c(CC(=O)O)c(C)n2C(=O)c1ccc(Cl)cc1` [INDOMETHACIN]: the Activity entry was “inhibitor [(at a rough estimate) 15 % of control]” in series [6] and “inhibitor [(at a rough estimate) 25 % of control]” in series [7].
